According to ChEMBL document CHEMBL1146022, “Replacement of the metabolically labile methyl esters in the alkenyldiarylmethane series of non-nucleoside reverse transcriptase inhibitors with isoxazolone, isoxazole, oxazolone, or cyano substituents” (J Med Chem, 2006):

Assays:
[1] = target: Human immunodeficiency virus type 1 reverse transcriptase (Human immunodeficiency virus 1, UniProt Q72547); test: Inhibition of recombinant HIV1 reverse transcriptase measured as inhibition of incorporation of [32P]GTP in rCDG primer; type: functional
Outline: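 Purified recombinant HIV-1 RT p66/p51 heterodimer. Polymerase activity followed as [32P]GTP incorporation on poly(rC)/oligo(dG) homopolymer template-primer. IC50 taken from inhibition of incorporation.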

[2] = tested on: Human immunodeficiency virus 1; test: Antiviral activity against HIV1 RF in CEM-SS cells by MTS cytoprotection assay; type: functional, organism-based; conditions: Human immunodeficiency virus 1, RF
Outline: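 CEM-SS cells infected with HIV-1 RF; cytoprotection against viral cytopathic effect read by MTS assay. EC50 taken as the concentration giving 50% inhibition of cytopathicity.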

CEM-SS = test: Cytotoxicity against mock-infected CEM-SS cells; type: functional; conditions: Homo sapiens
[3] = Half life in rat plasma; type: ADME
Outline: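 In vitro hydrolytic stability in rat plasma, with 1,1-diphenylethylene or benzophenone as internal standard. Half-life reported in minutes with SD.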

[4] = tested on: Human immunodeficiency virus 1; test: Antiviral activity against HIV1 3B in MT4 cells by MTT assay; type: functional, organism-based; conditions: Human immunodeficiency virus 1, 3B
Outline: (§1)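 MT-4 cells infected with HIV-1 IIIB or HIV-2 ROD; protection from virus-induced cytopathicity read by MTT assay. EC50 taken as the concentration giving 50% inhibition of cytopathicity.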

[5] = tested on: Human immunodeficiency virus 2; test: Antiviral activity against HIV2 ROD in MT4 cells by MTT assay; type: functional, organism-based; conditions: Human immunodeficiency virus 2, ROD; outline: as §1
MT4 = test: Cytotoxicity against mock-infected MT4 cells; type: functional; conditions: Homo sapiens

Row | Compound | IC50 [1] | half-life [3] | EC50 [2] | CC50 (CEM-SS) | EC50 [4] | EC50 [5] | CC50 (MT4)
1 | COC(=O)c1cc(/C(=C\CCN2CCOC2=O)c2cc(C)c3on(C)c(=O)c3c2)cc(C)c1OC | 9.86 µM | 22.1 min | 2.7 µM | 16.3 µM |  |  | 
2 | COC(=O)CCCC=C(c1cccc(C#N)c1)c1cc(C)c2on(C)c(=O)c2c1 | 49.6 µM |  | > 100 µM | 14 µM |  |  | 
3 | COC(=O)CCCC=C(c1cccc(C#N)c1)c1cc(C)c2oc(=O)n(C)c2c1 | 26.4 µM | 1.18 min | > 100 µM | 12.9 µM | > 54.2 µM | > 54.2 µM | 54.2 µM
4 | COC(=O)CCC/C=C(/c1cc(C)c2on(C)c(=O)c2c1)c1cc(C)c2oc(=O)n(C)c2c1 | 49.2 µM | 0.46 min | 1.79 µM | 11.1 µM | 4.49 µM | > 36.5 µM | 36.5 µM
5 | COc1noc2c(C)cc(/C(=C\CCN3CCOC3=O)c3cc(C)c4on(C)c(=O)c4c3)cc12 | 7.6 µM | > 1440 min | > 9.91 µM | 1.54 µM | > 1.12 µM | > 1.12 µM | 1.12 µM

Stronger by IC50 [1], values ahead:

Row | IC50 [1] | half-life [3] | Compound | EC50 [2] | CC50 (CEM-SS) | EC50 [4] | EC50 [5] | CC50 (MT4)
6 | 0.02 µM |  | COC(=O)CCC/C=C(/c1cc(C)c(OC)c(C(=O)OC)c1)c1cc(C)c2oc(=O)n(C)c2c1 | 0.03 µM |  | 0.09 µM |  | 
7 | 2 µM | 1.85 min | COC(=O)CCC/C=C(\c1cc(C)c(OC)c(C(=O)OC)c1)c1cc(C)c2on(C)c(=O)c2c1 | 1.1 µM | > 5 µM | 3.1 µM | > 27.1 µM | 27.1 µM
8 | 0.54 µM | 1.32 min | COC(=O)CCC/C=C(\c1cccc(C#N)c1)c1cc(C)c(OC)c(C(=O)OC)c1 | 0.46 µM | 10.9 µM | 0.47 µM | > 10.6 µM | 10.6 µM
9 | 2.8 µM |  | COC(=O)CCC/C=C(/c1cccc(C#N)c1)c1cc(C)c2oc(=O)n(C)c2c1 | 1.73 µM | 11.5 µM |  |  | 
10 | 1.2 µM |  | COC(=O)CCC/C=C(/c1ccc(C#N)cc1)c1cc(C)c2oc(=O)n(C)c2c1 | 0.59 µM | 21.9 µM | 1.49 µM | > 51 µM | 51 µM
